Test results taken from ChEMBL document CHEMBL1122243, “5-p-benzoquinonyl-2'-deoxyuridine 5'-phosphate: a possible mechanism-based inhibitor of thymidylate synthetase” (J Med Chem, 1983).

Assays:
[1] = target: T1, Thymidylate synthase (Lactobacillus casei) (UniProt P00469); experiment: Inactivation of thymidylate synthetase measured as kobs at a dose 5.56, pH 6.8, 30 degrees Centigrade; conditions: Lacticaseibacillus casei
T1 sequence (whole entry): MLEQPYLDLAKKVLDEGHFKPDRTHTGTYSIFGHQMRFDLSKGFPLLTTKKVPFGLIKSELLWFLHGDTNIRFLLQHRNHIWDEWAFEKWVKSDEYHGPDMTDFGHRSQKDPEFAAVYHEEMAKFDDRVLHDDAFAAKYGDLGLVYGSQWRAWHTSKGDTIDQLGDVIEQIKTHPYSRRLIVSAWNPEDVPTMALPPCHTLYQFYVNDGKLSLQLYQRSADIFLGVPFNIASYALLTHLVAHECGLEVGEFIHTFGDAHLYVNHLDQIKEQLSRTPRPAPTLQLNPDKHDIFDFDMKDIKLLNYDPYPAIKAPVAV
Outline: (§1)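 Thymidylate synthetase from methotrexate-resistant Lactobacillus casei, activated by dialysis against 0.1 M potassium phosphate pH 6.8 with 50 mM mercaptoethanol, then freed of thiol on Sephadex G-25. Enzyme at 0.1–0.4 μM preincubated at 30 °C in 6 mM potassium phosphate pH 6.8, 3 mM MgCl2, 0.12 mM EDTA with inhibitor, with or without substrate for protection. Aliquots were taken over time and assayed.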

[2] = target: T1, Thymidylate synthase (Lactobacillus casei); experiment: Inactivation of thymidylate synthetase measured as kobs at a dose 10.0, pH 6.8, 30 degrees Centigrade; conditions: Lacticaseibacillus casei; outline: as §1
[3] = target: T1, Thymidylate synthase (Lactobacillus casei); experiment: Substrate concentration measured for Inactivation of thymidylate synthetase at a dose 5.56, pH 6.8, 30 degrees Centigrade; conditions: Lacticaseibacillus casei; outline: as §1
[4] = target: T1, Thymidylate synthase (Lactobacillus casei); experiment: Substrate concentration measured for Inactivation of thymidylate synthetase at a dose 10.0 pH 6.8, 30 degrees Centigrade; conditions: Lacticaseibacillus casei; outline: as §1
[5] = target: T1, Thymidylate synthase (Lactobacillus casei); experiment: Inactivation of thymidylate synthetase measured as k2 at 7 pH 4 degrees Celsius temp; conditions: Lacticaseibacillus casei
[6] = target: T1, Thymidylate synthase (Lactobacillus casei); experiment: Inactivation of thymidylate synthetase measured as k2 at 6.8 pH 30 degrees Celsius temp; conditions: Lacticaseibacillus casei
Outline: (§2)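 L. casei (methotrexate-resistant) thymidylate synthetase, activated in 50 mM 2-mercaptoethanol, then freed of thiol on Sephadex G-25 in 0.05 M phosphate pH 6.8; 0.1–0.4 μM enzyme preincubated at 30 °C with inhibitor in 6 mM potassium phosphate pH 6.8, 3 mM MgCl2, 0.12 mM EDTA. Aliquots at 0–50 s assayed 60 s with 50 μM [5-3H]dUMP; ln % activity vs time gives kobs.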

[7] = target: T1, Thymidylate synthase (Lactobacillus casei); experiment: Inactivation of thymidylate synthetase measur as kcat at 6.8 pH 30 degrees Celsius temp; conditions: Lacticaseibacillus casei; outline: as §1
Thymidylate synthase [8] = target: T2, Thymidylate synthase (Lactobacillus casei, UniProt P00469); experiment: Inactivation of thymidylate synthetase measured asKi at 6.8 pH 30 degrees Celsius temp; parameters: species or system Lacticaseibacillus casei; outline: as §2
T2 sequence (P00469 whole entry): T1 sequence (whole entry)

[9] = target: T1, Thymidylate synthase (Lactobacillus casei); experiment: Inactivation of thymidylate synthetase measured as kobs at 2.0 pH 30 degrees Celsius temp; conditions: Lacticaseibacillus casei; outline: as §1
[10] = target: T1, Thymidylate synthase (Lactobacillus casei); experiment: Inactivation of thymidylate synthetase measured as kobs at 0.6 pH 30 degrees Celsius temp; conditions: Lacticaseibacillus casei; outline: as §1
[11] = target: T1, Thymidylate synthase (Lactobacillus casei); experiment: Substrate concentration measured for Inactivation of thymidylate synthetase at a dose 2.0 pH 6.8, 30 degrees Centigrade; conditions: Lacticaseibacillus casei; outline: as §1
[12] = target: T1, Thymidylate synthase (Lactobacillus casei); experiment: Substrate concentration measured for Inactivation of thymidylate synthetase at a dose 0.6, pH 6.8, 30 degrees Centigrade; conditions: Lacticaseibacillus casei; outline: as §1
[13] = target: T1, Thymidylate synthase (Lactobacillus casei); experiment: Inactivation of thymidylate synthetase measured as kcat at 6.8 pH 30 degrees Centigrade temp; conditions: Lacticaseibacillus casei; outline: as §2
[14] = target: T1, Thymidylate synthase (Lactobacillus casei); experiment: Inactivation of thymidylate synthetase measured as kobs at a dose 30.0.0 pH 6.8, 30 degrees Centigrade; conditions: Lacticaseibacillus casei; outline: as §2
[15] = target: T1, Thymidylate synthase (Lactobacillus casei); experiment: Inactivation of thymidylate synthetase measured as kobs at a dose 10.0 pH 6.8, 30 degrees Centigrade; conditions: Lacticaseibacillus casei; outline: as §2
[16] = target: T1, Thymidylate synthase (Lactobacillus casei); experiment: Inactivation of thymidylate synthetase measured as kobs at a dose 1.0 pH 6.8, 30 degrees Centigrade; conditions: Lacticaseibacillus casei; outline: as §2
[17] = target: T1, Thymidylate synthase (Lactobacillus casei); experiment: Inactivation of thymidylate synthetase measured as kobs at a dose 3.0 pH 6.8, 30 degrees Centigrade; conditions: Lacticaseibacillus casei; outline: as §2
[18] = target: T1, Thymidylate synthase (Lactobacillus casei); experiment: Inactivation of thymidylate synthetase measured as k2 at 7 pH 24 degrees Celsius temp; conditions: Lacticaseibacillus casei
Thymidylate synthase [19] = target: T2, Thymidylate synthase; experiment: Inactivation of thymidylate synthetase measured as Ki at 6.8 pH 30 degrees Celsius temp; parameters: species or system Lacticaseibacillus casei; outline: as §2

`O=C1C=CC(=O)C(c2cn([C@H]3C[C@H](O)[C@@H](CO)O3)c(=O)[nH]c2=O)=C1` was tested. Which k obs [1] did it give?
Its k obs is 0.0029 s⁻¹.

And the k obs [2]?
Its k obs is 0.0048 s⁻¹.

And the Substrate [3]?
Its Substrate is 0 µM.

And the Substrate [4]?
Its Substrate is 0 µM.

`CCN1C(=O)C=CC1=O` was tested. Which k2 [5] did it give?
Its k2 is 13 M⁻¹.

`O=c1[nH]c(=O)n([C@H]2C[C@H](O)[C@@H](COP(=O)(O)O)O2)cc1[N+](=O)[O-]` [5-NITRO-DUMP] was tested. Which k2 [6] did it give?
Its k2 is 300000 M⁻¹ s⁻¹.

And the k cat [7]?
Its k cat is 0.146 s⁻¹.

And the Ki (Thymidylate synthase [8])?
The Ki was 0.5 µM.

`O=C1C=CC(=O)C=C1` was tested. Which k obs [9] did it give?
Its k obs is 0.0126 s⁻¹.

What about the k obs [10] of the same compound?
Its k obs is 0.0025 s⁻¹.

What about the Substrate [11] of the same compound?
The Substrate was 0 µM.

What about the Substrate [12] of the same compound?
Its Substrate is 0 µM.

How did the k2 [6] turn out when `O=C(CBr)c1cn(C2CC(O)C(OP(=O)(O)O)O2)c(=O)[nH]c1=O` (centres undefined) was run?
The k2 was 32000.

And the Ki (Thymidylate synthase [8])?
Its Ki is 2 µM.

What about the k cat [13] of the same compound?
Its k cat is 0.065 s⁻¹.

Which results are given for `O=C1C=CC(=O)C(c2ccccc2)=C1`?
k2 [6]: 2600; k obs [14]: 0.078 s⁻¹; k obs [15]: 0.025 s⁻¹; k obs [16]: 0.0034 s⁻¹; k obs [17]: 0.007 s⁻¹

With `NC(=O)CI` as the compound, how does the k2 [18] read?
The k2 was 7 M⁻¹.

Which k2 [6] does the source give for `O=C(CBr)c1cn([C@H]2C[C@H](O)[C@@H](COP(=O)(O)O)O2)c(=O)[nH]c1=O` here?
The k2 was 600 M⁻¹ s⁻¹.

And the k cat [13]?
Its k cat is 0.0025 s⁻¹.

And the Ki (Thymidylate synthase [19])?
The Ki was 4 µM.
